Test results published in ChEMBL document CHEMBL4689842, “EUbOPEN Chemogenomics Library wave 1” (2021).

System: U2OS
Assay: Multiplex assay against U2OS
Type: toxicity, cell-based
Settings: human
Procedure, shortened: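 On a CQ1 microscope at 37°C and 5% CO2, live cells were imaged after compound addition. They had been stained at seeding with Hoechst33342, BioTracker Green Microtubule Cytoskeleton Dye, MitoTracker Red and Annexin V Alexa Fluor 680. CellPathfinder machine-learning gating assigned cells to Hoechst high-intensity objects or normal cells, normal cells to healthy, pyknosed or fragmented nuclei, and pyknosed cells to mitotic or apoptotic. Tubulin, mitochondrial-mass and membrane-permeability phenotypes are per cents of healthy-nucleus cells.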

[1] = 12 h, 1 µM, compound concentration 1 uM, replicate 1
[2] = 12 h, 1 µM, compound concentration 1 uM, replicate 2
[3] = 12 h, 10 µM, compound concentration 10 uM, replicate 1
[4] = 12 h, 10 µM, compound concentration 10 uM, replicate 2
[5] = 24 h, 1 µM, compound concentration 1 uM, replicate 1
[6] = 24 h, 1 µM, compound concentration 1 uM, replicate 2
[7] = 24 h, 10 µM, compound concentration 10 uM, replicate 1
[8] = 24 h, 10 µM, compound concentration 10 uM, replicate 2
[9] = 48 h, 1 µM, compound concentration 1 uM, replicate 1
[10] = 48 h, 1 µM, compound concentration 1 uM, replicate 2
[11] = 48 h, 10 µM, compound concentration 10 uM, replicate 1
[12] = 48 h, 10 µM, compound concentration 10 uM, replicate 2

Q: For `CN1C(=O)[C@@H](NC(=O)c2cc3ccccc3[nH]2)N=C(c2ccccc2)c2ccccc21` [DEVAZEPIDE], which “Population Fragmented Nuclei (%)” value [1] is on record?
A: The value was 12%.

Q: What about the “Population Healthy Nuclei (%)” value [1] of the same compound?
A: The value was 76%.

Q: And the “Population Hoechst High Intensity Objects (%)” value [1]?
A: The value was 7%.

Q: What about the “Population Membrane Permeable-Phenotype (%)” value [1] of the same compound?
A: Its value is 3%.

Q: And the “Population Mitochondria Different-Phenotype (%)” value [1]?
A: Its value is 17%.

Q: What about the “Population Normal (%)” value [1] of the same compound?
A: The value was 92%.

Q: What about the “Population Pyknosed Nuclei (%)” value [1] of the same compound?
A: Its value is 11%.

Q: What about the “Population Tubulin-Different-Phenotype (%)” value [1] of the same compound?
A: The value was 21%.

Q: What about the “Total Cell Count” value [1] of the same compound?
A: Its value is 144.

Q: And the “Population Apoptotic (%)” value [2]?
A: Its value is 33%.

Q: What about the “Population Fragmented Nuclei (%)” value [2] of the same compound?
A: The value was 4%.

Q: What about the “Population Healthy Nuclei (%)” value [2] of the same compound?
A: Its value is 85%.

Q: What about the “Population Hoechst High Intensity Objects (%)” value [2] of the same compound?
A: Its value is 5%.

Q: What about the “Population Membrane Permeable-Phenotype (%)” value [2] of the same compound?
A: The value was 9%.

Q: And the “Population Mitochondria Different-Phenotype (%)” value [2]?
A: The value was 23%.

Q: And the “Population Mitotic Cells (%)” value [2]?
A: The value was 66%.

Q: What about the “Population Normal (%)” value [2] of the same compound?
A: The value was 94%.

Q: What about the “Population Pyknosed Nuclei (%)” value [2] of the same compound?
A: The value was 9%.

Q: What about the “Population Tubulin-Different-Phenotype (%)” value [2] of the same compound?
A: Its value is 10%.

Q: And the “Total Cell Count” value [2]?
A: The value was 68.

Q: What about the “Population Apoptotic (%)” value [3] of the same compound?
A: Its value is 52%.

Q: What about the “Population Fragmented Nuclei (%)” value [3] of the same compound?
A: Its value is 11%.

Q: What about the “Population Healthy Nuclei (%)” value [3] of the same compound?
A: Its value is 72%.

Q: What about the “Population Hoechst High Intensity Objects (%)” value [3] of the same compound?
A: The value was 6%.

Q: And the “Population Membrane Permeable-Phenotype (%)” value [3]?
A: The value was 21%.

Q: What about the “Population Mitochondria Different-Phenotype (%)” value [3] of the same compound?
A: The value was 45%.

Q: And the “Population Mitotic Cells (%)” value [3]?
A: The value was 47%.

Q: And the “Population Normal (%)” value [3]?
A: Its value is 93%.

Q: What about the “Population Pyknosed Nuclei (%)” value [3] of the same compound?
A: Its value is 15%.

Q: What about the “Population Tubulin-Different-Phenotype (%)” value [3] of the same compound?
A: Its value is 70%.

Q: And the “Total Cell Count” value [3]?
A: Its value is 117.

Q: And the “Population Apoptotic (%)” value [4]?
A: Its value is 33%.

Q: And the “Population Fragmented Nuclei (%)” value [4]?
A: The value was 20%.

Q: And the “Population Healthy Nuclei (%)” value [4]?
A: The value was 75%.

Q: What about the “Population Hoechst High Intensity Objects (%)” value [4] of the same compound?
A: Its value is 7%.

Q: What about the “Population Membrane Permeable-Phenotype (%)” value [4] of the same compound?
A: Its value is 37%.

Q: And the “Population Mitochondria Different-Phenotype (%)” value [4]?
A: Its value is 48%.

Q: And the “Population Mitotic Cells (%)” value [4]?
A: The value was 66%.

Q: And the “Population Normal (%)” value [4]?
A: Its value is 92%.

Q: And the “Population Pyknosed Nuclei (%)” value [4]?
A: The value was 5%.

Q: What about the “Population Tubulin-Different-Phenotype (%)” value [4] of the same compound?
A: Its value is 66%.

Q: What about the “Total Cell Count” value [4] of the same compound?
A: Its value is 65.

Q: What about the “Population Apoptotic (%)” value [5] of the same compound?
A: Its value is 31%.

Q: And the “Population Fragmented Nuclei (%)” value [5]?
A: The value was 10%.

Q: What about the “Population Healthy Nuclei (%)” value [5] of the same compound?
A: The value was 76%.

Q: What about the “Population Hoechst High Intensity Objects (%)” value [5] of the same compound?
A: Its value is 5%.

Q: What about the “Population Membrane Permeable-Phenotype (%)” value [5] of the same compound?
A: The value was 1%.

Q: And the “Population Mitochondria Different-Phenotype (%)” value [5]?
A: The value was 14%.

Q: And the “Population Mitotic Cells (%)” value [5]?
A: Its value is 68%.

Q: What about the “Population Normal (%)” value [5] of the same compound?
A: Its value is 94%.

Q: What about the “Population Pyknosed Nuclei (%)” value [5] of the same compound?
A: The value was 13%.

Q: What about the “Population Tubulin-Different-Phenotype (%)” value [5] of the same compound?
A: The value was 12%.

Q: What about the “Total Cell Count” value [5] of the same compound?
A: The value was 173.

Q: What about the “Population Apoptotic (%)” value [6] of the same compound?
A: Its value is 37%.

Q: And the “Population Fragmented Nuclei (%)” value [6]?
A: Its value is 7%.

Q: And the “Population Healthy Nuclei (%)” value [6]?
A: The value was 82%.

Q: What about the “Population Hoechst High Intensity Objects (%)” value [6] of the same compound?
A: Its value is 1%.

Q: And the “Population Membrane Permeable-Phenotype (%)” value [6]?
A: Its value is 3%.

Q: And the “Population Mitochondria Different-Phenotype (%)” value [6]?
A: The value was 10%.

Q: And the “Population Mitotic Cells (%)” value [6]?
A: Its value is 62%.

Q: What about the “Population Normal (%)” value [6] of the same compound?
A: Its value is 98%.

Q: And the “Population Pyknosed Nuclei (%)” value [6]?
A: Its value is 10%.

Q: And the “Population Tubulin-Different-Phenotype (%)” value [6]?
A: The value was 6%.

Q: And the “Total Cell Count” value [6]?
A: The value was 79.

Q: What about the “Population Apoptotic (%)” value [7] of the same compound?
A: Its value is 87%.

Q: What about the “Population Fragmented Nuclei (%)” value [7] of the same compound?
A: Its value is 22%.

Q: And the “Population Healthy Nuclei (%)” value [7]?
A: The value was 49%.

Q: And the “Population Hoechst High Intensity Objects (%)” value [7]?
A: Its value is 6%.

Q: And the “Population Membrane Permeable-Phenotype (%)” value [7]?
A: The value was 29%.

Q: What about the “Population Mitochondria Different-Phenotype (%)” value [7] of the same compound?
A: The value was 29%.

Q: What about the “Population Mitotic Cells (%)” value [7] of the same compound?
A: The value was 12%.

Q: What about the “Population Normal (%)” value [7] of the same compound?
A: Its value is 93%.

Q: What about the “Population Pyknosed Nuclei (%)” value [7] of the same compound?
A: The value was 27%.

Q: What about the “Population Tubulin-Different-Phenotype (%)” value [7] of the same compound?
A: Its value is 47%.

Q: What about the “Total Cell Count” value [7] of the same compound?
A: The value was 123.

Q: And the “Population Apoptotic (%)” value [8]?
A: The value was 92%.

Q: And the “Population Fragmented Nuclei (%)” value [8]?
A: Its value is 28%.

Q: And the “Population Hoechst High Intensity Objects (%)” value [8]?
A: The value was 7%.

Q: And the “Population Membrane Permeable-Phenotype (%)” value [8]?
A: Its value is 19%.

Q: What about the “Population Mitochondria Different-Phenotype (%)” value [8] of the same compound?
A: Its value is 45%.

Q: What about the “Population Mitotic Cells (%)” value [8] of the same compound?
A: Its value is 7%.

Q: And the “Population Normal (%)” value [8]?
A: The value was 92%.

Q: And the “Population Pyknosed Nuclei (%)” value [8]?
A: The value was 22%.

Q: And the “Population Tubulin-Different-Phenotype (%)” value [8]?
A: The value was 51%.

Q: And the “Total Cell Count” value [8]?
A: The value was 68.

Q: And the “Population Apoptotic (%)” value [9]?
A: The value was 33%.

Q: And the “Population Fragmented Nuclei (%)” value [9]?
A: Its value is 9%.

Q: And the “Population Healthy Nuclei (%)” value [9]?
A: Its value is 82%.

Q: And the “Population Hoechst High Intensity Objects (%)” value [9]?
A: Its value is 3%.

Q: What about the “Population Membrane Permeable-Phenotype (%)” value [9] of the same compound?
A: The value was 4%.

Q: What about the “Population Mitochondria Different-Phenotype (%)” value [9] of the same compound?
A: The value was 14%.

Q: What about the “Population Mitotic Cells (%)” value [9] of the same compound?
A: The value was 66%.

Q: What about the “Population Normal (%)” value [9] of the same compound?
A: The value was 96%.

Q: What about the “Population Pyknosed Nuclei (%)” value [9] of the same compound?
A: The value was 8%.

Q: What about the “Population Tubulin-Different-Phenotype (%)” value [9] of the same compound?
A: The value was 8%.

Q: And the “Total Cell Count” value [9]?
A: The value was 231.

Q: What about the “Population Apoptotic (%)” value [10] of the same compound?
A: The value was 50%.

Q: What about the “Population Fragmented Nuclei (%)” value [10] of the same compound?
A: The value was 8%.

Q: What about the “Population Healthy Nuclei (%)” value [10] of the same compound?
A: Its value is 78%.

Q: What about the “Population Hoechst High Intensity Objects (%)” value [10] of the same compound?
A: The value was 1%.

Q: And the “Population Membrane Permeable-Phenotype (%)” value [10]?
A: Its value is 5%.

Q: And the “Population Mitochondria Different-Phenotype (%)” value [10]?
A: Its value is 18%.

Q: And the “Population Mitotic Cells (%)” value [10]?
A: Its value is 50%.

Q: What about the “Population Normal (%)” value [10] of the same compound?
A: Its value is 98%.

Q: What about the “Population Pyknosed Nuclei (%)” value [10] of the same compound?
A: The value was 12%.

Q: And the “Population Tubulin-Different-Phenotype (%)” value [10]?
A: Its value is 16%.

Q: And the “Total Cell Count” value [10]?
A: Its value is 96.

Q: What about the “Population Apoptotic (%)” value [11] of the same compound?
A: Its value is 89%.

Q: What about the “Population Fragmented Nuclei (%)” value [11] of the same compound?
A: Its value is 21%.

Q: And the “Population Healthy Nuclei (%)” value [11]?
A: The value was 37%.

Q: And the “Population Hoechst High Intensity Objects (%)” value [11]?
A: Its value is 5%.

Q: What about the “Population Membrane Permeable-Phenotype (%)” value [11] of the same compound?
A: Its value is 31%.

Q: And the “Population Mitochondria Different-Phenotype (%)” value [11]?
A: Its value is 38%.

Q: What about the “Population Mitotic Cells (%)” value [11] of the same compound?
A: The value was 10%.

Q: And the “Population Normal (%)” value [11]?
A: The value was 94%.

Q: What about the “Population Pyknosed Nuclei (%)” value [11] of the same compound?
A: The value was 41%.

Q: What about the “Population Tubulin-Different-Phenotype (%)” value [11] of the same compound?
A: The value was 45%.

Q: What about the “Total Cell Count” value [11] of the same compound?
A: The value was 124.

Q: And the “Population Apoptotic (%)” value [12]?
A: The value was 92%.

Q: What about the “Population Fragmented Nuclei (%)” value [12] of the same compound?
A: Its value is 24%.

Q: What about the “Population Healthy Nuclei (%)” value [12] of the same compound?
A: The value was 50%.

Q: What about the “Population Hoechst High Intensity Objects (%)” value [12] of the same compound?
A: The value was 13%.

Q: What about the “Population Membrane Permeable-Phenotype (%)” value [12] of the same compound?
A: Its value is 55%.

Q: What about the “Population Mitochondria Different-Phenotype (%)” value [12] of the same compound?
A: Its value is 55%.

Q: What about the “Population Mitotic Cells (%)” value [12] of the same compound?
A: The value was 7%.

Q: And the “Population Normal (%)” value [12]?
A: The value was 86%.

Q: And the “Population Pyknosed Nuclei (%)” value [12]?
A: The value was 24%.

Q: What about the “Population Tubulin-Different-Phenotype (%)” value [12] of the same compound?
A: Its value is 58%.

Q: What about the “Total Cell Count” value [12] of the same compound?
A: Its value is 66.
